Measurements taken from the RNAGym collection of RNA variant scans (doi:10.1126/science.aae0568).
Variants at the floor of the assay were thinned out.

B1: tRNA (parent)
chain: GUUCCGUUGGCGUAAUGGUAACGCGUCUCCCUCCUAAGGAGAAGACUGCGGGUUCGAGUCCCGUACGGAACG

Variants of: B1
Test: yeast fitness relative to wild type (ratio to wild type); higher = fitter; tRNA-Arg(CCU), competitive growth, 37 C, YPD
Method in brief: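 Genotype frequency changes were the basis for Darwinian fitness relative to wild type. The frequencies came from 100-nucleotide paired-end sequencing of gene amplicons from the start population and each end population of pooled yeast strains with tRNA-Arg(CCU) gene variants at the native locus. Competition ran in YPD at 37°C for 24 hours in six replicates, genotypes needed ≥ 100 starting reads, and estimates < 0.5 were set to 0.5.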
With GUUCCGUUGGCGUAAUGGUAGCGCGUCUCCUUCCUAAGGAGAAGACUGCGGCUUCGAGUCCCGUACGAAACG [A21G C31U G52C G68A] the yeast fitness was at most 0.5.
For GUUCCGUUGGCGUAAUGGUAGCGCGUCUCCAUCCUAAGGAGGAGACUGCGGGUUCGAGUCCCGUACGGAACG [A21G C31A A42G], the yeast fitness was 0.561.
Work on GUUCCGUUGGCGUAAUGGUAGCGCGUCUCCCUCUUAAGGAGAAGACUGCGGGUUGGAGUCCCGUACGGAACG [A21G C34U C55G] yielded a yeast fitness of at most 0.5.
Variant GUUCCGUUGGCGUAAUGGUAGCACGUGUCCCUCCUAAGGAGAAGACUGCGGGUUCGAGUCUCGUACGGCACG [A21G G23A C27G C61U A69C] has a yeast fitness of at most 0.5.
Work on GUUCCGUUGGCGUAAUGGUAGCGCGUCUCCCUCCUAAGGAGAAGACUGCGGGUUGGAGUCCCGUAUGGCACG [A21G C55G C66U A69C] yielded a yeast fitness of at most 0.5.
Variant GUUCCGUUGGCGUAAUGGUAGCGCGUCUCCCUCUUAAGGAGAAGACUACGGGUUCGAGUCCCGUACAGAACG [A21G C34U G48A G67A] has a yeast fitness of at most 0.5.
With GUUCCGUUGGCGUAAUGGUAGCGCGUCUCCCUCCUAAGGAGAAGAUUGCGGCUUCGAGUCCCGUACGGAACG [A21G C46U G52C] the yeast fitness was 0.794.
Variant GUUCCGUUGGCGUAAUGGUAGCGCGUCUCCCUACUAAGGACAAGACUGCGGGUUCGAGUCCCGUACGGAACG [A21G C33A G41C] has a yeast fitness of at most 0.5.
For GUUCCGUUGGCGUAAUGGUAGCACGUCUCCCUCCUAAGGAGAAGACUGCGGGUUCGAGUCCCGUACGGAACG [A21G G23A], the yeast fitness was 0.787.
For GUUCCGUUGGCGUAAUGGUAGCGCGUCUCCUUCCUAGGGAGAAGACUGCGGGUUCGAGUCCGGUACGGAACG [A21G C31U A37G C62G], the yeast fitness was at most 0.5.
Work on GUUCCGUUGGCGUAAUGGUAGCGCGUCUCCUUCCCAAGGAGAAGACUGCGGGUUCGAGUCUCGUAUGGAACG [A21G C31U U35C C61U C66U] yielded a yeast fitness of at most 0.5.
For GUUCCGUUGGCGUAAUGGUAGCGCGUCUCCCUCGUAAGGAGAAGACUGCGGGUUCGAGUCCCGUAUGGAACG [A21G C34G C66U], the yeast fitness was at most 0.5.
With GUUCCGUUGGCGUAAUGGUAGCGCGUCUCCCUCCUAAGGAGAAGACUGCGGGUUCGAGUCCCGUAUGGUACG [A21G C66U A69U] the yeast fitness was 0.771.
GUUCCGUUGGCGUAAUGGUAGCGCGUCUCCCUCAUAAGGAGAAGACUGCGGGUUAGAGUCCCGUACGGCACG [A21G C34A C55A A69C] showed a yeast fitness of 0.565.
GUUCCGUUGGCGUAAUGGUAGCGCGUCUCCCUACUAAGGCGAAGACUGCGGGUUCGAGUCCCGUACGGAACG [A21G C33A A40C] showed a yeast fitness of 0.527.
Variant GUUCCGUUGGCGUAAUGGUAGCGCGUCUCCCUCCUAAGGAGAAGACUGUGGGUUCGAGUCCAGUACGGAACG [A21G C49U C62A] has a yeast fitness of 0.602.
Work on GUUCCGUUGGCGUAAUGGUAGCGCGUCUCCCUCCUAAGGAGAAGACUGUGGGUUCGAGUCCGGUACGGAACG [A21G C49U C62G] yielded a yeast fitness of 0.566.
Variant GUUCCGUUGGCGUAAUGGUAGCGCGUCUCCCUCCUAAGGAGAAGACUGCGGGUUCGAGUCGCGUACGGAACG [A21G C61G] has a yeast fitness of 0.654.
Work on GUUCCGUUGGCGUAAUGGUAGCGCGUCUCCCUCCUAAGGAGAAGACUGCGGGUUCGAGUCACGUACGGAACG [A21G C61A] yielded a yeast fitness of 0.645.
With GUUCCGUUGGCGUAAUGGUAGCGCGUCUCCCUCCUAAGGAGAAGACUGCGGGUUCGAGUCUCGUACGGAACG [A21G C61U] the yeast fitness was 1.
In the case of GUUCCGUUGGCGUAAUGGUAGCACGUCUCCUUCCUAAGGAGAAGCCUGCGGGUUCGAGUACCGUAUGGAACG [A21G G23A C31U A45C C60A C66U], the yeast fitness is reported as at most 0.5.
With GUUCCGUUGGCGUAAUGGUAGCGCGUCUCCCUCUUAGGGAGAAGACUGCGGGUUCGAGUACCGUACGGAACG [A21G C34U A37G C60A] the yeast fitness was 0.651.
For GUUCCGUUGGCGUAAUGGUAGCACGUCUCCCUCCUAAGGAGAAGACUGCGGGUUCGUGUCCCGUACGGAUCG [A21G G23A A57U A70U], the yeast fitness was at most 0.5.
With GUUCCGUUGGCGUAAUGGUAGCGCGUCUCCCUCCUAAGGAGAAGAUUGCGGGUUCGAGUCCUGUACGGAACG [A21G C46U C62U] the yeast fitness was 1.1.
Variant GUUCCGUUGGCGUAAUGGUAGCGCGUCUCCGUCCUAAGGAGAAGACUGCGGGUUCGAGUCCCGUACGGAACG [A21G C31G] has a yeast fitness of 1.05.
For GUUCCGUUGGCGUAAUGGUAGCGCGUCUCCCUCCUAAGGAGAAGACUGCGGGUUCGAGUCCCGUAAGGAACG [A21G C66A], the yeast fitness was 0.701.
GUUCCGUUGGCGUAAUGGUAGCGCGUCUCCCUACUAAGGAGAAGACUGUGGGUUGGAGUCCCGUACGGAACG [A21G C33A C49U C55G] gave a yeast fitness of at most 0.5.
In the case of GUUCCGUUGGCGUAAUGGUAGCGCGUCUCCGUCCUAAGGAGAAGACUGCGGGUUCGAGUCCCAUACGGAACG [A21G C31G G63A], the yeast fitness is reported as 0.774.
GUUCCGUUGGCGUAAUGGUAGCGCGUCUCCCUCCUAAGGAGAAGACUGCGGGUUCGAGUGCCGUACGGAACG [A21G C60G] showed a yeast fitness of 0.667.
For GUUCCGUUGGCGUAAUGGUAGCGCGUCUCCCUCCUAAGGAGAAGACUGCGGGUUCGAGUCGCGUAUGGUACG [A21G C61G C66U A69U], the yeast fitness was at most 0.5.
In the case of GUUCCGUUGGCGUAAUGGUAGCACGUCUCCCUCCUAAGGAGAAGCCUGCGGAUUCGAGUCCCGUACGGCACG [A21G G23A A45C G52A A69C], the yeast fitness is reported as 0.521.
GUUCCGUUGGCGUAAUGGUAGCGCGUCUCCCUUCUAAGGAGAAGACUGCGCGUUCGAGUCCCGUACGGAACG [A21G C33U G51C] gave a yeast fitness of at most 0.5.
Variant GUUCCGUUGGCGUAAUGGUAGCGCGUCUCCCUCCUAAGGAGAAGAUUGCGGGUUCGAGUACCGUACGGAACG [A21G C46U C60A] has a yeast fitness of at most 0.5.
Variant GUUCCGUUGGCGUAAUGGUAGCGCGUCUCACUGCUAAGGAGAAGACCGCGGGUUCGAGACCCGUAUGGAACG [A21G C30A C33G U47C U59A C66U] has a yeast fitness of at most 0.5.
GUUCCGUUGGCGUAAUGGUAGCACGUCUCCUUCCUAAGGAGAAGACUGCGGGUUCGAGUCCCGUACGGAACG [A21G G23A C31U] gave a yeast fitness of 0.528.
Work on GUUCCGUUGGCGUAAUGGUAGCGCGUCUCGCUCCUAAGGAGAAGACUGCGGGUGCGAGUCCCGUGCGUACCG [A21G C30G U54G A65G G68U A70C] yielded a yeast fitness of at most 0.5.
With GUUCCGUUGGCGUAAUGGUAGCGCGUCUCCCUACUAAGGAGAAGACUGCGAGUUCGUGUCCCGUUCGGAACG [A21G C33A G51A A57U A65U] the yeast fitness was at most 0.5.
